Measurements published in ChEMBL document CHEMBL1944595, “1,4-diarylpiperazines and analogs as anti-tubercular agents: synthesis and biological evaluation” (Eur J Med Chem, 2012).
≈ marks a conversion by molar mass, not a printed value.

Experiments:
Type in all cases: functional
[1] = test system: Mycobacterium tuberculosis; assay: Antibacterial activity against Mycobacterium tuberculosis H37Rv harboring pSMT1 encoding Vibrio harveyi luxAB gene at 1 uM after 7 days by luminometric analysis; details: 168 h, read-out: GI
Outline: (§1)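 Same extracellular assay. Bacteria seeded at 1000 RLU per well in Sauton + 10% FCS. Compounds added from 1 mM DMSO stocks to final 10, 1 or 0.1 per well. Incubated 7 days at 37 °C, 5% CO2. Wells harvested, washed four times with PBS and pooled. 1% n-decanal added and luminescence read over 10 s. Percent growth inhibition calculated against untreated control cultures.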

[2] = test system: Mycobacterium tuberculosis; assay: Antibacterial activity against Mycobacterium tuberculosis H37Rv harboring pSMT1 encoding Vibrio harveyi luxAB gene at 0.1 uM after 7 days by luminometric analysis; details: 168 h, read-out: GI; outline: as §1
[3] = test system: Mycobacterium tuberculosis; assay: Antibacterial activity against Mycobacterium tuberculosis H37Rv harboring pSMT1 encoding Vibrio harveyi luxAB gene at 10 uM after 7 days by luminometric analysis; details: 168 h, read-out: GI; outline: as §1
[4] = test system: Mycobacterium tuberculosis; assay: Antibacterial activity against Mycobacterium tuberculosis H37Rv harboring pSMT1 encoding Vibrio harveyi luxAB gene infected in mouse J774.A1 cells at 2 uM after 5 days by luminometric analysis; details: J774.A1, 120 h, read-out: GI
Outline: (§2)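 J774.A1 macrophages seeded at 40 000 per well and rested overnight. Infected with 4000 RLU of luminescent H37Rv (MOI 0.1) in DMEM with penicillin/Fungizone, with compound dilutions added. Treated 5 days, then washed, given 1 h 1% gentamicin, and lysed with 1% Triton X-100. Lysate luminescence read over 10 s with n-decanal. Inhibition relative to untreated infected cells; six replicate cultures.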

[5] = test system: Mycobacterium tuberculosis; assay: Antibacterial activity against Mycobacterium tuberculosis H37Rv harboring pSMT1 encoding Vibrio harveyi luxAB gene infected in mouse J774.A1 cells at 0.5 uM after 5 days by luminometric analysis; details: J774.A1, 120 h, read-out: GI; outline: as §2
[6] = test system: Mycobacterium tuberculosis; assay: Antibacterial activity against Mycobacterium tuberculosis H37Rv harboring pSMT1 encoding Vibrio harveyi luxAB gene infected in mouse J774.A1 cells at 1 uM after 5 days by luminometric analysis; details: J774.A1, 120 h, read-out: GI; outline: as §2
[7] = test system: Mycobacterium tuberculosis; assay: Antibacterial activity against Mycobacterium tuberculosis H37Rv harboring pSMT1 encoding Vibrio harveyi luxAB gene after 7 days by luminometric analysis; details: 168 h
[8] = test system: Mycobacterium tuberculosis; assay: Antimicrobial activity against multidrug-resistant Mycobacterium tuberculosis LAM1 by BACTEC 460-TB method
Outline: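 Clinical MDR LAM-1 isolate, resistant to isoniazid, rifampicin, rifabutin and prothionamide. Pre-cultured in 7H9-based BACTEC vial to growth index 300. 100 µL inoculated into a new vial with compound dilutions prepared in 7H9 + 10% OADC. GI read daily. MIC99 determined by comparison with an untreated culture diluted 100-fold at inoculation.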

SMILES | inhibition of growth at 1 µM [1] [%] | inhibition of growth at 0.1 µM [2] [%] | inhibition of growth at 10 µM [3] [%] | inhibition in vivo at 2 µM [4] [%] | inhibition in vivo at 0.5 µM [5] [%] | inhibition in vivo at 1 µM [6] [%] | MIC50 [7] [µM] | MIC99 [8] [µM]
O=[N+]([O-])c1ccc(N2CCN(c3ccccc3)CC2)cc1 | < 10 | < 10 | 26 | – | – | – | – | –
O=[N+]([O-])c1ccc(NCCNc2ccc([N+](=O)[O-])cc2)cc1 | < 10 | < 10 | 16 | – | – | – | – | –
O=[N+]([O-])c1ccc(N2CCN(c3ccc([N+](=O)[O-])cc3)CC2)cc1 | 10 | < 10 | 13 | – | – | – | – | –
Nc1ccc(N2CCN(c3ccccc3)CC2)cc1 | < 10 | < 10 | 30 | – | – | – | – | –
N#Cc1ccc(N2CCN(c3ccccc3)CC2)cc1 | < 10 | < 10 | 23 | – | – | – | – | –
Nc1ccc(N2CCN(c3ccc(N)cc3)CC2)cc1 | 10 | < 10 | 27 | – | – | – | – | –
N#Cc1ccc(N2CCN(c3ccc(C#N)cc3)CC2)cc1 | < 10 | < 10 | 22 | – | – | – | – | –
O=[N+]([O-])c1ccccc1NCCNc1ccccc1[N+](=O)[O-] | < 10 | < 10 | < 10 | – | – | – | – | –
O=[N+]([O-])c1cccc(NCCNc2cccc([N+](=O)[O-])c2)c1 | < 10 | < 10 | 13 | – | – | – | – | –
N#Cc1ccc(NCCNc2ccc(C#N)cc2)cc1 | < 10 | < 10 | 10 | – | – | – | – | –
N#Cc1ccccc1NCCNc1ccccc1C#N | < 10 | < 10 | < 10 | – | – | – | – | –
N#Cc1cccc(NCCNc2cccc(C#N)c2)c1 | < 10 | < 10 | < 10 | – | – | – | – | –
Cl.N=C(N)c1ccc(N2CCN(c3ccccc3)CC2)cc1 | < 10 | < 10 | 14 | 1.83 | -0.47 | 0.41 | 29.6 | –
CNC(=N)c1ccc(N2CCN(c3ccccc3)CC2)cc1.Cl | < 10 | < 10 | 16 | 14.9 | -0.8 | 6.43 | 15.9 | –
CCNC(=N)c1ccc(N2CCN(c3ccccc3)CC2)cc1.Cl | < 10 | < 10 | 10 | 22.5 | 3.93 | 13.4 | 11.9 | –
CCCNC(=N)c1ccc(N2CCN(c3ccccc3)CC2)cc1.Cl | < 10 | < 10 | 33 | 26.1 | 5.62 | 12.9 | 7.01 | –
CCCCNC(=N)c1ccc(N2CCN(c3ccccc3)CC2)cc1.Cl | < 10 | < 10 | 66 | 50.6 | 25.6 | 31.6 | 2.16 | –
CCCCCNC(=N)c1ccc(N2CCN(c3ccccc3)CC2)cc1.Cl | 39 | < 10 | 95 | 64.7 | 44.7 | 53.6 | 1.2 | 3.85
CCCCCCNC(=N)c1ccc(N2CCN(c3ccccc3)CC2)cc1.Cl | 91 | 49 | 99 | 88.1 | 67.1 | 79.2 | 0.264 | 2.11
CCCCCCCNC(=N)c1ccc(N2CCN(c3ccccc3)CC2)cc1.Cl | 94 | 47 | 100 | 83.3 | 61.1 | 64.2 | 0.091 | 1.48
CCCCCCCCNC(=N)c1ccc(N2CCN(c3ccccc3)CC2)cc1.Cl | 94 | 61 | 100 | 71.6 | 15.2 | 31.1 | 0.072 | 1.17
CCCCCCCCCCCCNC(=N)c1ccc(N2CCN(c3ccccc3)CC2)cc1.Cl | 97 | 68 | 100 | 44.9 | 10.7 | 23.4 | 0.052 | 0.95
CCC(CC)NC(=N)c1ccc(N2CCN(c3ccccc3)CC2)cc1 | 19 | < 10 | 67 | – | – | – | – | –
N=C(N)c1ccc(NCCNc2ccccc2)cc1 | < 10 | < 10 | < 100 | – | – | – | – | –
CCC(CC)NC(=N)c1ccc(NCCNc2ccccc2)cc1 | 19 | 10 | 63 | – | – | – | – | –
CCCCCCNC(=N)c1ccc(NCCNc2ccccc2)cc1 | 48 | 23 | 93 | – | – | – | – | –
N=C(NCCc1ccccc1)c1ccc(N2CCN(c3ccccc3)CC2)cc1 | 56 | < 10 | 97 | – | – | – | – | –
NNC(=O)c1ccncc1 [ISONIAZID] | 100 | 98 | 100 | 51.4 | 9.77 | 29.4 | 0.465 (≈ 0.0638 µg/mL) | –
